Data from ChEMBL document CHEMBL2146382, “Cytotoxic and antineoplastic activity of timosaponin A-III for human colon cancer cells” (J Nat Prod, 2011).
pIC50: −log10 of the molar value. Active and inactive are the calls of the source. The calls are words filed in the database; no cut-off is given here.

What was measured:
[1] = tested on: Hs68; assay: Growth inhibition of human HS68 cells; type: cell-based
Summary of the method: (§1)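 SRB assay: cells at 5 × 10^4 cells/mL were exposed to a concentration series for 3 days, fixed with 10% TCA and stained with sulforhodamine B. Survival was expressed as % of solvent-treated control and IC50 taken by nonlinear regression of % survival versus concentration. Media held 10% heat-inactivated FBS plus antibiotics: RPMI (HCT-15, HCT 116, HT-29), RPMI with 25 mM HEPES (SW480, SW620), DMEM (MRC-5, Hs68). Cultures were kept at 37 C, 5% CO2.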

[2] = tested on: HCT-15; assay: Induction of apoptosis in human HCT15 cells assessed as increase in caspase-3 expression at 5 to 20 uM by Western blot analysis; type: functional, cell-based
Summary of the method: (§2)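 HCT-15 cells in RPMI/10% FBS exposed to test compound at various concentrations; lysates quantified by BCA, 30–50 μg protein run on 10% SDS-PAGE, transferred to PVDF, blocked 1 h in 5% milk/PBST, primary antibodies overnight at 4 °C, HRP anti-mouse IgG 1:1500 for 3 h at room temperature, ECL detection.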

[3] = tested on: HCT-15; assay: Growth inhibition of human HCT15 cells; type: functional, cell-based; summary of the method: as §1
[4] = tested on: HCT-15; assay: Cytotoxicity against human HCT15 cells assessed as morphological changes with distinct rounded shapes and detachment at 5 to 20 uM by phase-contrast microscopy; type: functional, cell-based; conditions: TDE = time-dependent effect
Summary of the method: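 HCT-15 cells treated with 0–20 μM for 12 and 24 h, vehicle-treated controls; morphology examined and photographed under phase-contrast microscope.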

[5] = tested on: HCT-15; assay: Induction of apoptosis in human HCT15 cells assessed as suppression of procaspase-9 expression at 5 to 20 uM after 12 to 24 hrs by Western blot analysis; type: functional, cell-based
Summary of the method: (§3)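 HCT-15 cells (RPMI, 10% heat-inactivated FBS, antibiotics-antimycotics, 37 C, 5% CO2) exposed to compound. Cells lysed, protein measured by BCA, 30-50 μg per lane resolved on 10% SDS-PAGE and electroblotted to PVDF. Membranes blocked 1 h in 5% nonfat milk/PBST, probed with primary antibodies overnight at 4 C, then HRP anti-mouse IgG 1:1500 for 3 h at room temperature. Detection by ECL; β-actin antibody available.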

[6] = tested on: HCT-15; assay: Cell cycle arrest in human HCT15 cells up to 10 uM after 12 hrs by propidium-iodide staining by flow-cytometry; type: functional, cell-based
[7] = tested on: HCT-15; assay: Cell cycle arrest at G2/M phase in human HCT15 cells assessed as cyclin A down regulation at 5 to 20 uM after 12 to 24 hrs by Western blot analysis; type: functional, cell-based; summary of the method: as §2
[8] = tested on: HCT-15; assay: Antineoplastic activity against human HCT15 cells xenografted nude in BALB/c mouse assessed as inhibition of rate of tumor size at 2 mg/kg, ip 3 times a week for 4 weeks relative to control; type: functional; conditions: HCT-15, ip, 672 h, route intraperitoneal
Summary of the method: (§4)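 HCT-15 cells (2 × 10^6 in 200 μL medium) implanted subcutaneously in flanks of BALB/c-nu (nu/nu) mice; dosing began at ca. 80 mm3 tumours; groups of five, randomized. 2 or 5 mg/kg given ip three times weekly in ethanol–cremophor–H2O (0.5:0.5:99), vehicle controls; caliper volume (3.14·L·W·H/6) three times weekly for 30 days; Ki-67 immunohistochemistry on tumour sections (1:250, 4 °C overnight, DAB, hematoxylin counterstain).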

[9] = tested on: HCT-15; assay: Induction of apoptosis in human HCT15 cells assessed as increase in caspase-9 expression at 5 to 20 uM by Western blot analysis; type: functional, cell-based; summary of the method: as §3
[10] = tested on: HCT-15; assay: Cell cycle arrest in human HCT15 cells assessed as accumulation at S phase at 5 uM after 24 hrs using propidium-iodide staining by flow-cytometry (reference value: 34.1 %); type: functional
[11] = tested on: HCT-15; assay: Cell cycle arrest in human HCT15 cells assessed as accumulation at G0/G1 phase at 5 uM after 12 hrs using propidium-iodide staining by flow-cytometry (reference value: 44.4 %); type: functional
[12] = tested on: HCT-15; assay: Cell cycle arrest at G0/G1 phase in human HCT15 cells assessed as decrease in CDK4 expression at 5 to 20 uM after 12 to 24 hrs by Western blot analysis; type: functional, cell-based; summary of the method: as §2
[13] = tested on: HCT-15; assay: Induction of apoptosis in human HCT15 cells assessed as suppression of procaspase-8 expression at 5 to 20 uM after 12 to 24 hrs by Western blot analysis; type: functional, cell-based; summary of the method: as §3
[14] = tested on: HCT-15; assay: Cell cycle arrest in human HCT15 cells assessed as accumulation at sub-G1 phase at 10 uM after 12 hrs using propidium-iodide staining by flow-cytometry (reference value: 5.2 %); type: functional
[15] = tested on: HCT-15; assay: Induction of apoptosis in human HCT15 cells assessed as increase in caspase-8 expression at 5 to 20 uM by Western blot analysis; type: functional, cell-based; summary of the method: as §3
[16] = tested on: HCT-15; assay: Induction of apoptosis in human HCT15 cells assessed as DNA fragmentation at 5 to 20 uM after 24 hrs by agarose-gel electrophoresis; type: functional, cell-based
Summary of the method: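 HCT-15 cells seeded 1 × 10^6 per 100 mm dish, after 24 h given fresh medium with compound (0–20 μM) for 24 h; lysed in 50 mM Tris-HCl pH 7.5/20 mM EDTA/1% NP-40, RNase A then proteinase K digestion, ethanol/ammonium acetate precipitation; 4 μg DNA on 2% agarose, SYBR Gold stain.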

[17] = tested on: HCT-15; assay: Cell cycle arrest in human HCT15 cells assessed as accumulation at G2/M phase at 5 uM after 12 hrs using propidium-iodide staining by flow-cytometry (reference value: 15.7 %); type: functional
[18] = tested on: HCT-15; assay: Cell cycle arrest in human HCT15 cells assessed as accumulation at G0/G1 phase at 10 uM after 12 hrs using propidium-iodide staining by flow-cytometry (reference value: 44.4 %); type: functional
[19] = tested on: Mus musculus; assay: Toxicity in human HCT15 cells xenografted nude BALB/c mouse assessed as body weight changes at 2 to 5 mg/kg, ip administered 3 times a week for 4 weeks measured after 9 to 30 days; type: organism-based, HCT-15; set-up: route intraperitoneal; conditions: in vivo
Summary of the method: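 HCT-15 cells (2 × 10^6) were injected subcutaneously into the flank of BALB/c-nu (nu/nu) mice. Dosing began once tumours reached ca. 80 mm3, with mice randomised to groups of five. Compound (2 or 5 mg/kg) in ethanol-cremophor-H2O (0.5:0.5:99) was given ip three times weekly for four weeks. Controls received equal-volume vehicle. Body weight was monitored over the testing period, with tumour measurements over 30 days.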

[20] = tested on: HCT-15; assay: Cell cycle arrest in human HCT15 cells assessed as accumulation at sub-G1 phase at 10 uM after 24 hrs using propidium-iodide staining by flow-cytometry (reference value: 6.5 %); type: functional
[21] = tested on: HCT-15; assay: Antineoplastic activity against human HCT15 cells xenografted in nude BALB/c mouse assessed as inhibition of Ki-67 expression at 2 mg/kg, ip 3 times a week for 4 weeks by immunohistochemical analysis; type: functional, organism-based; set-up: dose 2 mg/kg; summary of the method: as §4
[22] = tested on: HCT-15; assay: Antineoplastic activity against human HCT15 cells xenografted in nude BALB/c mouse assessed as inhibition of rate of tumor size at 5 mg/kg, ip 3 times a week for 4 weeks relative to control; type: functional; conditions: HCT-15, ip, 672 h, route intraperitoneal; summary of the method: as §4
[23] = tested on: HCT-15; assay: Induction of apoptosis in human HCT15 cells assessed as increase in caspase-8 expression after 12 to 24 hrs by Western blot analysis; type: functional, cell-based; summary of the method: as §2
[24] = tested on: HT-29; assay: Growth inhibition of human HT-29 cells; type: functional, cell-based; summary of the method: as §1

With C[C@H]1CC[C@@]2(OC1)O[C@H]1C[C@H]3[C@@H]4CC[C@@H]5C[C@@H](O[C@@H]6O[C@H](CO)[C@H](O)[C@H](O)[C@H]6O[C@@H]6O[C@H](CO)[C@@H](O)[C@H](O)[C@H]6O)CC[C@]5(C)[C@H]4CC[C@]3(C)[C@H]1[C@@H]2C [TIMOSAPONIN AIII] the pIC50 [1] was < 4.30, the Activity [2] was “Active” and the pIC50 [3] was 5.21. The Activity [4] was “tde”, the Activity [5] was “Active” and the Activity [6] was “Active”. The Activity [7] was “Active”, the inhibition in vivo at 2 mg/kg [8] was 8.3% and the Activity [9] was “Active”. For the same compound, the Activity [10] was 37%, the Activity [11] was 52.2% and the Activity [12] was “Active”. The Activity [13] was “Active”, the Activity [14] was 14.2% and the Activity [15] was “Active”. The Activity [16] was “Active”, the Activity [17] was 20.5% and the Activity [18] was 43.2%. The Activity [19] was “Non-toxic”, the Activity [20] was 6.4% and the Activity [21] was “Active”. For the same compound, the inhibition in vivo at 5 mg/kg [22] was 37.3%, the Activity [23] was “Active” and the pIC50 [24] was 4.99.
